Assay results as given in ChEMBL document CHEMBL1131384, “Synthesis and structure-activity relationships of potent and orally active 5-HT4 receptor antagonists: indazole and benzimidazolone derivatives” (J Med Chem, 1998).

Tests used:
[1] = target: 5-hydroxytryptamine receptor 4 (Rattus norvegicus) (UniProt Q62758); test: Antagonistic activity by ability to block serotonin induced relaxation (mediated by activation of 5-hydroxytryptamine 4 receptor) in carbamylcholine (10e-6 M) contracted esophagus at a concentration of 10e-7 M.; assay type: functional, tissue-based
Chain of 5-hydroxytryptamine receptor 4 (Rattus norvegicus) (Q62758 whole entry): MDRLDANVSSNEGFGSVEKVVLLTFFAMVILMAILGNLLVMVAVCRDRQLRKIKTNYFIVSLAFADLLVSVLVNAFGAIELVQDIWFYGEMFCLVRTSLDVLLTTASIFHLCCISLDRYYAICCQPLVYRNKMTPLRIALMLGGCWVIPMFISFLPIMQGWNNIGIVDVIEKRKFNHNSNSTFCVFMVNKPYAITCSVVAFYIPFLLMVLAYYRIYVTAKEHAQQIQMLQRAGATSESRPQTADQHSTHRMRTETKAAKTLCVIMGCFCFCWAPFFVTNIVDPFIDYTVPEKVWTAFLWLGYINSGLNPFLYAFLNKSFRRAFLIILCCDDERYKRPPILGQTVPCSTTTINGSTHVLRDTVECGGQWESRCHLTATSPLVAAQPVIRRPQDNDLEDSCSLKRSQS
In short: (§1)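 Isolated rat esophagus precontracted with carbamylcholine (10^-6 M). Tissue was challenged with serotonin (1 µM) in the presence of the antagonist at a given concentration or of vehicle. Relaxation was recorded as % relaxation to 10^-6 M 5-HT, given as mean ± SEM with the number of determinations.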

[2] = target: 5-hydroxytryptamine receptor 4 (Rattus norvegicus) (UniProt Q62758); test: Antagonistic activity evaluated by ability to block serotonin induced relaxation (mediated by activation of 5-hydroxytryptamine 4 receptor) in carbamylcholine (10e-6 M) contracted esophagus at a concentration of 10e-8 M.; assay type: functional, tissue-based; in short: as §1
[3] = target: 5-hydroxytryptamine receptor 4 (Rattus norvegicus) (UniProt Q62758); test: Antagonistic activity evaluated by ability to block serotonin induced relaxation via 5-hydroxytryptamine 4 receptor) in carbamylcholine (10e-6 M) contracted esophagus at a concentration of 0.1 mg/kg (p.o.); assay type: functional, organism-based; set-up: dose 0.1 mg/kg
In short: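 Rats were dosed with the antagonist by oral gavage. Esophagus was removed 3 h after dosing and challenged ex vivo with serotonin. Read-out was % relaxation of the carbamylcholine-contracted tissue to 10^-6 M 5-HT, given as mean ± SEM with the number of determinations.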

[4] = target: 5-hydroxytryptamine receptor 4 (Rattus norvegicus) (UniProt Q62758); test: Antagonistic activity by ability to block serotonin induced relaxation (mediated by activation of 5-hydroxytryptamine 4 receptor) in carbamylcholine (10e-6 M) contracted esophagus at a concentration of 10e-6 M.; assay type: functional, tissue-based; in short: as §1
[5] = target: T1, Adrenergic receptor alpha-1 (Rattus norvegicus) (UniProt P15823+P23944+P43140); test: Binding affinity for Alpha-1 adrenergic receptor in rat aorta determined by block of norepinephrine induced contraction of rat aorta; assay type: tissue-based
[6] = target: T1, Adrenergic receptor alpha-1 (Rattus norvegicus); test: Affinity for the alpha-1 adrenergic receptor determined by the displacement of [3H]prazosin from rat whole brain tissue.; assay type: tissue-based
[7] = target: 5-hydroxytryptamine receptor 4 (Rattus norvegicus) (UniProt Q62758); test: Antagonistic activity evaluated by ability to block serotonin induced relaxation (mediated by activation of 5-hydroxytryptamine 4 receptor) in carbamylcholine (10e-6 M) contracted esophagus at a concentration of 10e-5 M.; assay type: functional, tissue-based; in short: as §1
[8] = target: 5-hydroxytryptamine receptor 4 (Rattus norvegicus) (UniProt Q62758); test: Antagonistic activity evaluated by ability to block serotonin induced relaxation (via 5-hydroxytryptamine 4 receptor) in carbamylcholine (10e-6 M) contracted esophagus at a concentration of 3*10e-8 M.; assay type: functional
In short: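 Isolated rat esophagus precontracted with carbamylcholine (10^-6 M), then challenged with serotonin (1 μM) in the presence of antagonist at the stated concentration or vehicle. Read-out is % relaxation to serotonin, given as mean ± SEM with the number of determinations.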

[9] = target: Serotonin 2 (5-HT2) receptor (Rattus norvegicus) (UniProt P30994+P08909+P14842); test: Binding affinity against 5-hydroxytryptamine 2 receptor in serotonin-induced contraction of the rat aorta; assay type: tissue-based
Chain of Serotonin 2 (5-HT2) receptor (Rattus norvegicus) (P08909 whole entry, looked up): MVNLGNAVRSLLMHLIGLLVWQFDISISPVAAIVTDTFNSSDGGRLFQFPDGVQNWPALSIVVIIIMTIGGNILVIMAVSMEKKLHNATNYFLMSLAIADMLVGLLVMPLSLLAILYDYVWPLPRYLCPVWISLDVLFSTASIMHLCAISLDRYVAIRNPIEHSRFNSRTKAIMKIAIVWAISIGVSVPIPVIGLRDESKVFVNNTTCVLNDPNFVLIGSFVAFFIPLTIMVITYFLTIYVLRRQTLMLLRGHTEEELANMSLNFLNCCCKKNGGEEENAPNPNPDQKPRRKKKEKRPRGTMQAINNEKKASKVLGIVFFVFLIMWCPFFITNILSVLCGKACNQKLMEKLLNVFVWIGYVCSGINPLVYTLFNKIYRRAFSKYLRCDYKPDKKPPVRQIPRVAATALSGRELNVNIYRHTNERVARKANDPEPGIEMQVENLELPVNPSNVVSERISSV
Chain of Serotonin 2 (5-HT2) receptor (Rattus norvegicus) (P14842 whole entry, looked up): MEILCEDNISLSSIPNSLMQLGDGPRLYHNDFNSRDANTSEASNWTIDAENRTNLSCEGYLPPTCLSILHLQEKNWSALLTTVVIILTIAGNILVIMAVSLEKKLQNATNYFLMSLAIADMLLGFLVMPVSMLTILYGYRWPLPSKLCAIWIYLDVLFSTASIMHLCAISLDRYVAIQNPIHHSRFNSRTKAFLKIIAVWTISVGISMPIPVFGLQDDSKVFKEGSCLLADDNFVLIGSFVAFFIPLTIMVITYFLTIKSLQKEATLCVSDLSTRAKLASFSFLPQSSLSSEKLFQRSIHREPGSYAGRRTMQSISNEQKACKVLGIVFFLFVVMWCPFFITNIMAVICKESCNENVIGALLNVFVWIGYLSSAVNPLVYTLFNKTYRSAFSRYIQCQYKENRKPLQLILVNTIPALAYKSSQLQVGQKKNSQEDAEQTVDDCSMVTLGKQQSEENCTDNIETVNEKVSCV
Chain of Serotonin 2 (5-HT2) receptor (Rattus norvegicus) (P30994 whole entry, looked up): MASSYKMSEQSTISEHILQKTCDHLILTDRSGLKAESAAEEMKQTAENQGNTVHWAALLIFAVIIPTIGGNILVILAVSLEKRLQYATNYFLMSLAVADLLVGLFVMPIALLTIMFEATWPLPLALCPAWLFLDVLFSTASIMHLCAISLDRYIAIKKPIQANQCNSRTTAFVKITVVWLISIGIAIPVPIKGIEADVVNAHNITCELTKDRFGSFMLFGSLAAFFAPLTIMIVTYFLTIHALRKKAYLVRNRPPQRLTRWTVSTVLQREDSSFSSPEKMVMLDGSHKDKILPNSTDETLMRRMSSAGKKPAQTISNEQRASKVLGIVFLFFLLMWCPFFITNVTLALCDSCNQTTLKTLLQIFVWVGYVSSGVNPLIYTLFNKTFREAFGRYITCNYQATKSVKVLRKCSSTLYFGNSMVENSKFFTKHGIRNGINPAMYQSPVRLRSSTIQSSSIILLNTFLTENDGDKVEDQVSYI

Structure (SMILES) | Relaxation [1] [%] | Relaxation [3] [%] | Relaxation [4] [%] | further results
CCCCC(=O)NC1CCN(CCNC(=O)c2nn(C(C)C)c3ccccc23)CC1 | 25.6 | 38 | – | Relaxation [2]: 51%
CCCn1nc(C(=O)NC2CC3CCC(C2)N3C)c2ccccc21 (stereo unspecified) | – | – | 2.5 | –
CCn1nc(C(=O)NC2CC3CCC(C2)N3C)c2ccccc21 (stereo unspecified) | – | – | 6.7 | –
CN1C2CCC1CC(NC(=O)c1cn(C)c3ccccc13)C2 (stereo unspecified) | – | – | 47.3 | –
CC(C)n1nc(C(=O)NC2CCN(CCCCc3ccccc3)CC2)c2ccccc21 | – | – | 4 | pKb [5]: 5.6
CCC(=O)NC1CCN(CCNC(=O)c2nn(C(C)C)c3ccccc23)CC1 | 11.3 | 36 | – | –
CC(C)n1nc(C(=O)NC2CCN(CCNC(=O)c3ccccc3)CC2)c2ccccc21 | 28 | – | 6 | pKb [5]: 5.8; pKi [6]: 6.62
CC(C)n1nc(C(=O)NCCN2CCCCCC2)c2ccccc21 | – | 52 | 4.8 | pKi [6]: 5
CC(C)n1nc(C(=O)NC2CCN(CCc3ccccc3)CC2)c2ccccc21 | – | – | 1.3 | pKb [5]: 7.68
CC(C)n1nc(C(=O)NCCN2CCC(Cc3ccccc3)CC2)c2ccccc21 | 42 | 26 | 16.4 | –
CC(C)n1nc(C(=O)NCCN2CCC(NC(=O)NCc3ccccc3)CC2)c2ccccc21 | – | 30 | 3.3 | –
CC(C)n1nc(C(=O)NC2CCN(CCCCCc3ccccc3)CC2)c2ccccc21 | – | – | 43.7 | –
CN1C2CCC1CC(NC(=O)c1cccc3ccccc13)C2 (stereo unspecified) | – | – | – | Relaxation [7]: 76.5%
CC(C)n1c(=O)n(C(=O)NC2CC3CCC(C2)N3CCCOc2ccc(F)cc2)c2ccccc21 (stereo unspecified) | 29.5 | – | 2.1 | –
CC(C)n1nc(C(=O)NCCN2CCC(NC(=O)Cc3ccccc3)CC2)c2ccccc21 | 23.7 | 39 | 5.6 | –
CC(C)n1nc(C(=O)NCCN2CCC(NC(=O)Nc3ccc(F)cc3)CC2)c2ccccc21 | 44.8 | 45.5 | 6.3 | –
CC(C)n1nc(C(=O)NCCN2CCC(NC(=O)Nc3ccccc3)CC2)c2ccccc21 | – | 33.7 | 11 | –
CC(C)n1c(=O)n(C(=O)NC2CCN(CCCOc3ccc(F)cc3)CC2)c2ccccc21 | 62 | – | – | –
CC(C)n1nc(C(=O)NCCCCN2CCCCC2)c2ccccc21 | 43.3 | 49 | 3.3 | pKi [6]: 5.2

Structure (SMILES) | Relaxation [1] [%] | Relaxation [3] [%] | Relaxation [4] [%] | further results
CC(C)n1nc(C(=O)NCCN2CCC(NC(=O)c3ccccc3)CC2)c2ccccc21 | 14.7 | 50 | 2 | Relaxation [2]: 34.3%
CCC(C)n1cc(C(=O)NC2CC3CCC(C2)N3C)c2ccccc21 (stereo unspecified) | – | – | 57.8 | –
CC(C)n1nc(C(=O)NCCN2CCN(Cc3ccccc3)CC2)c2ccccc21 | – | – | 9.1 | –
CC(C)n1nc(C(=O)NC2CCN(CCCc3ccccc3)CC2)c2ccccc21 | – | – | 3.7 | pKb [5]: 5.8
CC(C)n1nc(C(=O)NCCN2CCC(NC(=O)C(C)(C)C)CC2)c2ccccc21 | 7.8 | 30 | 3.3 | Relaxation [2]: 50.5%; Relaxation [8]: 35%
CC(C)n1cc(C(=O)NC2CC3CCC(C2)N3C)c2ccccc21 (stereo unspecified) | – | – | 25.3 | –
CN1[C@@H]2CC[C@H]1C[C@@H](OC(=O)c1c[nH]c3ccccc13)C2 | – | – | 33.9 | Relaxation [7]: 26.4%
CN1C2CCC1CC(NC(=O)c1n[nH]c3ccccc13)C2 (stereo unspecified) | – | – | – | Relaxation [7]: 50.5%
CC(C)n1nc(C(=O)NCCN2CCc3ccccc3C2)c2ccccc21 | – | 41 | 20.3 | –
CC(C)n1nc(C(=O)NCCN2CCC(NC(=O)C34C[C@H]5C[C@@H](C3)C[C@@H](C4)C5)CC2)c2ccccc21 | 11 | 27 | – | Relaxation [2]: 48.1%; Relaxation [8]: 23.2%; pKi [6]: 4.3
CC(C)n1nc(C(=O)NCCN2CCC(NC(=O)OCc3ccccc3)CC2)c2ccccc21 | – | 21 | 2.8 | pKb [5]: < 5; pKi [6]: 5.9
CN1C2CCCC1CC(NC(=O)c1nn(C)c3ccccc13)C2 (stereo unspecified) | – | – | – | Relaxation [7]: 21%
CC(C)n1nc(C(=O)NC2CC3CCC(C2)N3CCCOc2ccc(F)cc2)c2ccccc21 (stereo unspecified) | 22.2 | – | 17.7 | –
CCC(C)n1c(=O)n(C(=O)NC2CC3CCC(C2)N3C)c2ccccc21 (stereo unspecified) | – | – | 8.8 | –
CCC(C)n1nc(C(=O)NC2CC3CCC(C2)N3C)c2ccccc21 (stereo unspecified) | – | – | – | Relaxation [8]: 46.3%
CCn1c(=O)n(C(=O)NC2CC3CCC(C2)N3C)c2ccccc21 (stereo unspecified) | – | – | – | Relaxation [8]: 37.5%
CC(C)n1nc(C(=O)NCCN2CCC(NS(C)(=O)=O)CC2)c2ccccc21 | – | 29 | 7.3 | –
CC(C)C(=O)NC1CCN(CCNC(=O)c2nn(C(C)C)c3ccccc23)CC1 | 9 | 45 | – | Relaxation [2]: 34.8%
CC(C)n1nc(C(=O)NCCN2CCCC2)c2ccccc21 | – | 51 | 4.3 | pKi [6]: < 4

Structure (SMILES) | Relaxation [1] [%] | Relaxation [3] [%] | Relaxation [4] [%] | further results
CCn1cc(C(=O)NC2CC3CCC(C2)N3C)c2ccccc21 (stereo unspecified) | – | – | 44.8 | –
CC(C)n1nc(C(=O)NC2CCN(CCNS(C)(=O)=O)CC2)c2ccccc21 | 16 | – | 6.8 | pKb [5]: < 5; pKi [6]: < 4
CCN(CC)CCNC(=O)c1nn(C(C)C)c2ccccc12 | – | – | 26.8 | –
CC(C)n1nc(C(=O)NCCN2CCN(C(=O)c3ccccc3)CC2)c2ccccc21 | – | – | 19.8 | –
CC(C)n1c(=O)n(C(=O)NC2CCN(C)CC2)c2ccccc21 | 40.8 | – | 7.5 | –
CCCn1cc(C(=O)NC2CC3CCC(C2)N3C)c2ccccc21 (stereo unspecified) | – | – | 34.3 | –
CC(C)n1nc(C(=O)NCCN2CCC(N)CC2)c2ccccc21 | – | 41 | 36.8 | –
CCCC(=O)NC1CCN(CCNC(=O)c2nn(C(C)C)c3ccccc23)CC1 | 26.5 | 51 | – | –
CC(C)n1nc(C(=O)NC2CCNCC2)c2ccccc21 | – | – | 32 | –
CC(=O)NC1CCN(CCNC(=O)c2nn(C(C)C)c3ccccc23)CC1 | – | 19.1 | 6.8 | Relaxation [2]: 51.3%; Relaxation [8]: 33.5%; pKi [6]: < 4
COc1cc(N)c(Cl)cc1C(=O)NC1CC2CCC(C1)N2C (stereo unspecified) | – | – | 5.4 | Relaxation [7]: 2.8%
CC(C)n1nc(C(=O)NCCN2CCOCC2)c2ccccc21 | 42.3 | – | 19.8 | –
CC(C)n1nc(C(=O)NC2CCN(CCNC(=O)C34C[C@H]5C[C@@H](C3)C[C@@H](C4)C5)CC2)c2ccccc21 | 38.5 | – | 1 | –
CCCn1c(=O)n(C(=O)NC2CC3CCC(C2)N3C)c2ccccc21 (stereo unspecified) | – | – | 4.3 | Relaxation [8]: 30.7%
CN1C2CCC1CC(NC(=O)n1c(=O)n(C)c3ccccc31)C2 (stereo unspecified) | – | – | 7.3 | –
CC(C)n1nc(C(=O)NC2CCN(CCCOc3ccc(F)cc3)CC2)c2ccccc21 | 15.7 | – | 7.5 | pKb [9]: 6.8; Relaxation [8]: 36%; pKb [5]: 6.7; pKi [6]: 7.69
CN1C2CCC1CC(NC(=O)c1c[nH]c3ccccc13)C2 (stereo unspecified) | – | – | 60 | –
CC(C)n1nc(C(=O)NC2CCN(CCN3C(=O)c4ccccc4C3=O)CC2)c2ccccc21 | – | – | 7.5 | pKb [9]: < 5
